Experimental data: ChEMBL document CHEMBL3351523 (Bioorg Med Chem, 2014)

Tested on: Poliovirus 1
Assay: Antiviral activity against Poliovirus type 1 Sabin strain infected in african green monkey Vero 76 cells assessed as reduction in plaque number after 2 days by plaque reduction assay
Type: functional, organism-based
Conditions: Enterovirus C, 48 h
In the case of `Oc1ccc(-c2nc3cc(C(F)(F)F)ccc3n2C[C@@H]2CCCN3CCCC[C@H]23)cc1`, the EC50 is reported as over 100 µM. `COc1ccc(-c2nc3cc(C(F)(F)F)ccc3n2C[C@H]2CCCN3CCCC[C@H]23)cc1` gave an EC50 of over 100 µM. With `CCN(CC)CCCn1c(Cc2ccc(Cl)c(Cl)c2)nc2cc(C(F)(F)F)ccc21` the EC50 was 63 µM. Compound `Clc1ccc(Cc2nc3cc(Cl)c(Cl)cc3n2C[C@@H]2CCCN3CCCC[C@H]23)cc1` has an EC50 of over 100 µM.

Tested on: Yellow fever virus
Assay: Antiviral activity against Yellow fever virus infected in BHK21 cells assessed as inhibition of virus-induced cytopathogenicity after 3 to 4 days by MTT assay
Type: functional, organism-based
Conditions: BHK-21
With `Oc1ccc(-c2nc3cc(C(F)(F)F)ccc3n2C[C@@H]2CCCN3CCCC[C@H]23)cc1` the EC50 was over 100 µM. For `COc1ccc(-c2nc3cc(C(F)(F)F)ccc3n2C[C@H]2CCCN3CCCC[C@H]23)cc1`, the EC50 was over 100 µM. In the case of `CCN(CC)CCCn1c(Cc2ccc(Cl)c(Cl)c2)nc2cc(C(F)(F)F)ccc21`, the EC50 is reported as over 100 µM. `Clc1ccc(Cc2nc3cc(Cl)c(Cl)cc3n2C[C@@H]2CCCN3CCCC[C@H]23)cc1` gave an EC50 of over 100 µM.

Tested on: Human immunodeficiency virus 1
Assay: Antiviral activity against HIV1 infected in human MT4 cells assessed as inhibition of virus-induced cytopathogenicity after 4 days by MTT assay
Type: functional, organism-based
Conditions: Human immunodeficiency virus 1, MT4, 96 h
How it was run: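 MT-4 cells (1 × 10^4/well in RPMI) were infected acutely with HIV-1 IIIB, 100 CCID50 (m.o.i. 0.01), with serial dilutions from 100 µM, 1:5. After 4 days at 37 °C, protection from virus-induced cytopathogenicity was read by MTT. EC50 came from linear regression against untreated controls.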
`Oc1ccc(-c2nc3cc(C(F)(F)F)ccc3n2C[C@@H]2CCCN3CCCC[C@H]23)cc1` showed an EC50 of over 100 µM. For `COc1ccc(-c2nc3cc(C(F)(F)F)ccc3n2C[C@H]2CCCN3CCCC[C@H]23)cc1`, the EC50 was over 100 µM. In the case of `CCN(CC)CCCn1c(Cc2ccc(Cl)c(Cl)c2)nc2cc(C(F)(F)F)ccc21`, the EC50 is reported as over 100 µM. `Clc1ccc(Cc2nc3cc(Cl)c(Cl)cc3n2C[C@@H]2CCCN3CCCC[C@H]23)cc1` showed an EC50 of over 100 µM.

Tested on: not listed separately
Assay: Selectivity index, ratio of CC50 for african green monkey Vero 76 cells to EC50 for Coxsackievirus B5
Type: toxicity, cell-based
Conditions: read-out: Ratio CC50/EC50
How it was run: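 Mock-infected Vero-76 cells were tested in parallel on the same 24-well plates as the plaque assays (seeding 4 × 10^5 cells/mL, D-MEM with FBS), with serial compound dilutions at 37 °C, 5% CO2. Viability was read after 48–96 h by crystal violet staining. CC50 by linear regression; selectivity index = Vero-76 CC50/EC50 for CVB-5 or RSV.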
`Oc1ccc(-c2nc3cc(C(F)(F)F)ccc3n2C[C@@H]2CCCN3CCCC[C@H]23)cc1` showed a selectivity ratio of 3. `COc1ccc(-c2nc3cc(C(F)(F)F)ccc3n2C[C@H]2CCCN3CCCC[C@H]23)cc1` showed a selectivity ratio of over 1.85. `CCN(CC)CCCn1c(Cc2ccc(Cl)c(Cl)c2)nc2cc(C(F)(F)F)ccc21` gave a selectivity ratio of over 5.88. `Clc1ccc(Cc2nc3cc(Cl)c(Cl)cc3n2C[C@@H]2CCCN3CCCC[C@H]23)cc1` gave a selectivity ratio of over 3.57.

Tested on: Coxsackievirus B5
Assay: Antiviral activity against Coxsackievirus B5 infected in african green monkey Vero 76 cells assessed as reduction in plaque number after 3 days by plaque reduction assay
Type: functional, organism-based
Conditions: Enterovirus B, 72 h
In the case of `Oc1ccc(-c2nc3cc(C(F)(F)F)ccc3n2C[C@@H]2CCCN3CCCC[C@H]23)cc1`, the EC50 is reported as 26 µM. In the case of `COc1ccc(-c2nc3cc(C(F)(F)F)ccc3n2C[C@H]2CCCN3CCCC[C@H]23)cc1`, the EC50 is reported as 54 µM. With `CCN(CC)CCCn1c(Cc2ccc(Cl)c(Cl)c2)nc2cc(C(F)(F)F)ccc21` the EC50 was 17 µM. `Clc1ccc(Cc2nc3cc(Cl)c(Cl)cc3n2C[C@@H]2CCCN3CCCC[C@H]23)cc1` showed an EC50 of 28 µM.

Tested on: Bovine viral diarrhea virus 1
Assay: Antiviral activity against Bovine viral diarrhea virus infected in MDBK cells assessed as inhibition of virus-induced cytopathogenicity after 3 to 4 days by MTT assay
Type: functional, organism-based
Conditions: Bovine viral diarrhea virus isolates and strains
`Oc1ccc(-c2nc3cc(C(F)(F)F)ccc3n2C[C@@H]2CCCN3CCCC[C@H]23)cc1` showed an EC50 of over 100 µM. With `COc1ccc(-c2nc3cc(C(F)(F)F)ccc3n2C[C@H]2CCCN3CCCC[C@H]23)cc1` the EC50 was over 100 µM. For `CCN(CC)CCCn1c(Cc2ccc(Cl)c(Cl)c2)nc2cc(C(F)(F)F)ccc21`, the EC50 was over 100 µM. Work on `Clc1ccc(Cc2nc3cc(Cl)c(Cl)cc3n2C[C@@H]2CCCN3CCCC[C@H]23)cc1` yielded an EC50 of over 100 µM.

Tested on: not listed separately
Assay: Cytotoxicity against mock-infected MDBK cells after 48 to 96 hrs by MTT assay
Type: cell-based, Bos taurus
Conditions: cattle
How it was run: (§1)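 Mock-infected MDBK (6 × 10^5 cells/mL; MEM-E, 10% horse serum, 1 mM pyruvate) or BHK (1 × 10^6 cells/mL; MEM-E, 10% FBS) cells were incubated at 37 °C, 5% CO2 with serial dilutions from 100 µM, 1:5. Viability by MTT after 48–96 h. CC50 from linear regression against untreated controls.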
In the case of `Oc1ccc(-c2nc3cc(C(F)(F)F)ccc3n2C[C@@H]2CCCN3CCCC[C@H]23)cc1`, the CC50 is reported as 48 µM. With `COc1ccc(-c2nc3cc(C(F)(F)F)ccc3n2C[C@H]2CCCN3CCCC[C@H]23)cc1` the CC50 was 57 µM. With `CCN(CC)CCCn1c(Cc2ccc(Cl)c(Cl)c2)nc2cc(C(F)(F)F)ccc21` the CC50 was 26 µM. `Clc1ccc(Cc2nc3cc(Cl)c(Cl)cc3n2C[C@@H]2CCCN3CCCC[C@H]23)cc1` gave a CC50 of over 100 µM.

Tested on: Vaccinia virus
Assay: Antiviral activity against Vaccinia Virus infected in african green monkey Vero 76 cells assessed as reduction in plaque number after 3 days by plaque reduction assay
Type: functional, organism-based
Conditions: Orthopoxvirus vaccinia, 72 h
Compound `Oc1ccc(-c2nc3cc(C(F)(F)F)ccc3n2C[C@@H]2CCCN3CCCC[C@H]23)cc1` has an EC50 of over 100 µM. Compound `COc1ccc(-c2nc3cc(C(F)(F)F)ccc3n2C[C@H]2CCCN3CCCC[C@H]23)cc1` has an EC50 of over 100 µM. In the case of `CCN(CC)CCCn1c(Cc2ccc(Cl)c(Cl)c2)nc2cc(C(F)(F)F)ccc21`, the EC50 is reported as over 100 µM. `Clc1ccc(Cc2nc3cc(Cl)c(Cl)cc3n2C[C@@H]2CCCN3CCCC[C@H]23)cc1` gave an EC50 of over 100 µM.

Tested on: Reovirus sp.
Assay: Antiviral activity against Reovirus type-1 infected in BHK21 cells assessed as inhibition of virus-induced cytopathogenicity after 3 to 4 days by MTT assay
Type: functional, organism-based
Conditions: BHK-21
Work on `Oc1ccc(-c2nc3cc(C(F)(F)F)ccc3n2C[C@@H]2CCCN3CCCC[C@H]23)cc1` yielded an EC50 of 32 µM. Compound `COc1ccc(-c2nc3cc(C(F)(F)F)ccc3n2C[C@H]2CCCN3CCCC[C@H]23)cc1` has an EC50 of over 100 µM. Compound `CCN(CC)CCCn1c(Cc2ccc(Cl)c(Cl)c2)nc2cc(C(F)(F)F)ccc21` has an EC50 of over 100 µM. For `Clc1ccc(Cc2nc3cc(Cl)c(Cl)cc3n2C[C@@H]2CCCN3CCCC[C@H]23)cc1`, the EC50 was over 100 µM.

Tested on: Human alphaherpesvirus 1
Assay: Antiviral activity against HSV1 infected in african green monkey Vero 76 cells assessed as reduction in plaque number after 3 days by plaque reduction assay
Type: functional, organism-based
Conditions: Human alphaherpesvirus 1, Vero, 72 h
Compound `Oc1ccc(-c2nc3cc(C(F)(F)F)ccc3n2C[C@@H]2CCCN3CCCC[C@H]23)cc1` has an EC50 of over 100 µM. `COc1ccc(-c2nc3cc(C(F)(F)F)ccc3n2C[C@H]2CCCN3CCCC[C@H]23)cc1` showed an EC50 of over 100 µM. Compound `CCN(CC)CCCn1c(Cc2ccc(Cl)c(Cl)c2)nc2cc(C(F)(F)F)ccc21` has an EC50 of over 100 µM. For `Clc1ccc(Cc2nc3cc(Cl)c(Cl)cc3n2C[C@@H]2CCCN3CCCC[C@H]23)cc1`, the EC50 was over 100 µM.

Tested on: not listed separately
Assay: Cytotoxicity against mock-infected african green monkey Vero 76 cells after 48 to 96 hrs by MTT assay
Type: cell-based
Conditions: chlorocebus sabaeus, mock-infected Vero 76 cells
Work on `Oc1ccc(-c2nc3cc(C(F)(F)F)ccc3n2C[C@@H]2CCCN3CCCC[C@H]23)cc1` yielded a CC50 of 78 µM. `COc1ccc(-c2nc3cc(C(F)(F)F)ccc3n2C[C@H]2CCCN3CCCC[C@H]23)cc1` gave a CC50 of over 100 µM. `CCN(CC)CCCn1c(Cc2ccc(Cl)c(Cl)c2)nc2cc(C(F)(F)F)ccc21` gave a CC50 of over 100 µM. `Clc1ccc(Cc2nc3cc(Cl)c(Cl)cc3n2C[C@@H]2CCCN3CCCC[C@H]23)cc1` showed a CC50 of over 100 µM.

Tested on: Vesicular stomatitis virus
Assay: Antiviral activity against Vesicular stomatitis virus infected in african green monkey Vero 76 cells assessed as reduction in plaque number after 2 days by plaque reduction assay
Type: functional, organism-based
Conditions: 48 h
With `Oc1ccc(-c2nc3cc(C(F)(F)F)ccc3n2C[C@@H]2CCCN3CCCC[C@H]23)cc1` the EC50 was over 100 µM. In the case of `COc1ccc(-c2nc3cc(C(F)(F)F)ccc3n2C[C@H]2CCCN3CCCC[C@H]23)cc1`, the EC50 is reported as over 100 µM. `CCN(CC)CCCn1c(Cc2ccc(Cl)c(Cl)c2)nc2cc(C(F)(F)F)ccc21` gave an EC50 of over 100 µM. With `Clc1ccc(Cc2nc3cc(Cl)c(Cl)cc3n2C[C@@H]2CCCN3CCCC[C@H]23)cc1` the EC50 was over 100 µM.

Tested on: not listed separately
Assay: Cytotoxicity against mock-infected human MT4 cells after 96 hrs by MTT assay
Type: cell-based
Conditions: not given
How it was run: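 Exponentially growing MT-4 cells were seeded at 1 × 10^5 cells/mL in RPMI-1640 with 10% FBS and held at 37 °C, 5% CO2 with serial compound dilutions. Viability was read by MTT after 96 h. CC50 from linear regression against untreated controls.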
In the case of `Oc1ccc(-c2nc3cc(C(F)(F)F)ccc3n2C[C@@H]2CCCN3CCCC[C@H]23)cc1`, the CC50 at 96 h is reported as 21 µM. In the case of `COc1ccc(-c2nc3cc(C(F)(F)F)ccc3n2C[C@H]2CCCN3CCCC[C@H]23)cc1`, the CC50 at 96 h is reported as 42 µM. In the case of `CCN(CC)CCCn1c(Cc2ccc(Cl)c(Cl)c2)nc2cc(C(F)(F)F)ccc21`, the CC50 at 96 h is reported as 40 µM. With `Clc1ccc(Cc2nc3cc(Cl)c(Cl)cc3n2C[C@@H]2CCCN3CCCC[C@H]23)cc1` the CC50 at 96 h was 17 µM.

Tested on: not listed separately
Assay: Cytotoxicity against mock-infected BHK21 cells after 48 to 96 hrs by MTT assay
Type: functional
Conditions: Mesocricetus auratus, BHK-21
How it was run: as §1
Work on `Oc1ccc(-c2nc3cc(C(F)(F)F)ccc3n2C[C@@H]2CCCN3CCCC[C@H]23)cc1` yielded a CC50 of 60 µM. For `COc1ccc(-c2nc3cc(C(F)(F)F)ccc3n2C[C@H]2CCCN3CCCC[C@H]23)cc1`, the CC50 was 30 µM. With `CCN(CC)CCCn1c(Cc2ccc(Cl)c(Cl)c2)nc2cc(C(F)(F)F)ccc21` the CC50 was over 100 µM. In the case of `Clc1ccc(Cc2nc3cc(Cl)c(Cl)cc3n2C[C@@H]2CCCN3CCCC[C@H]23)cc1`, the CC50 is reported as 30 µM.

Tested on: Respiratory syncytial virus
Assay: Antiviral activity against Respiratory syncytial virus infected in african green monkey Vero 76 cells assessed as reduction in plaque number after 5 days by plaque reduction assay
Type: functional, organism-based
Conditions: human respiratory syncytial virus, 120 h
Compound `Oc1ccc(-c2nc3cc(C(F)(F)F)ccc3n2C[C@@H]2CCCN3CCCC[C@H]23)cc1` has an EC50 of over 100 µM. With `COc1ccc(-c2nc3cc(C(F)(F)F)ccc3n2C[C@H]2CCCN3CCCC[C@H]23)cc1` the EC50 was over 100 µM. For `CCN(CC)CCCn1c(Cc2ccc(Cl)c(Cl)c2)nc2cc(C(F)(F)F)ccc21`, the EC50 was over 100 µM. Compound `Clc1ccc(Cc2nc3cc(Cl)c(Cl)cc3n2C[C@@H]2CCCN3CCCC[C@H]23)cc1` has an EC50 of over 100 µM.
